Source: ChEMBL document CHEMBL1150800, “Multiple-dose escalation study of the safety, pharmacokinetics, and biologic activity of oral AMD070, a selective CXCR4 receptor inhibitor, in human subjects” (Antimicrob Agents Chemother, 2007)
Values after ≈ are worked out from the molar mass of the structure shown.

Experiments:
[1] = Cmax in fasting healthy human at 200 mg, po administered as single dose; format: ADME, organism-based; parameters: dose 200 mg, route oral; conditions: in vivo
Procedure, shortened: (§1)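 Healthy male volunteers, three per cohort, one oral dose after 8-h overnight fast, fasting kept until 1 h post-dose. Plasma sampled predose and at 0.5, 1, 1.5, 2, 3, 4, 6, 8, 12, 16, 20, 24 h. Levels by validated HPLC-MS/MS (liquid-liquid extraction, positive-ion electrospray). Noncompartmental analysis, log-linear trapezoidal AUC, summarized per cohort.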

Homo sapiens [2] = assay: Half life in fasting healthy human at 50 mg, po administered as single dose after 12 hrs; format: ADME, organism-based; conditions: in vivo; procedure, shortened: as §1
[3] = Drug level in fasting healthy human at 400 mg, po administered every 12 hrs measured after 84 hrs; format: ADME, organism-based; conditions: in vivo, read-out: Drug uptake
Procedure, shortened: (§2)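 Six healthy men per cohort dosed orally q12h for seven doses. Morning doses given after 8-h fast, with fasting until 1 h post-dose. After the final dose (72 h after the first) plasma was sampled predose and 0.5–24 h. Validated HPLC-MS/MS assay. Noncompartmental parameters (log-linear trapezoidal AUC) from all time points, summarized per cohort.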

[4] = AUC (0 to 12 hrs) in fasting healthy human at 200 mg, po administered every 12 hrs measured between 72 to 84 hrs postdose; format: ADME, organism-based; parameters: dose 200 mg, time < 12 hr, route oral; conditions: plasma; procedure, shortened: as §2
[5] = Cmax in fasting healthy human at 50 mg, po administered as single dose; format: ADME, organism-based; parameters: dose 50 mg, route oral; conditions: in vivo; procedure, shortened: as §1
[6] = Terminal half life in rat; format: ADME, organism-based; conditions: in vivo
Homo sapiens [7] = assay: Apparent volume of distribution in fasting healthy human at 50 mg, po administered as single dose after 12 hrs; format: ADME, organism-based; conditions: in vivo; procedure, shortened: as §1
[8] = Half life in dog; format: ADME, organism-based, Canis lupus familiaris; conditions: in vivo
[9] = Cmax in fasting healthy human at 200 mg, po administered every 12 hrs; format: ADME, organism-based; parameters: dose 200 mg, route oral; conditions: in vivo; procedure, shortened: as §2
Homo sapiens [10] = assay: Apparent volume of distribution in fasting healthy human at 100 mg, po administered as single dose after 12 hrs; format: ADME, organism-based; conditions: in vivo; procedure, shortened: as §1
Homo sapiens [11] = assay: Apparent volume of distribution in fasting healthy human at 400 mg, po administered as single dose after 12 hrs; format: ADME, organism-based; conditions: in vivo; procedure, shortened: as §1
[12] = Drug level in fasting healthy human at 100 mg, po administered as single dose after 12 hrs; format: ADME, organism-based; conditions: in vivo, read-out: Drug uptake; procedure, shortened: as §1
[13] = Cmax in fasting healthy human at 400 mg, po administered as single dose; format: ADME, organism-based; parameters: dose 400 mg, route oral; conditions: in vivo; procedure, shortened: as §1
[14] = Drug level in fasting healthy human at 100 mg, po administered every 12 hrs measured after 84 hrs; format: ADME, organism-based; conditions: in vivo, read-out: Drug uptake; procedure, shortened: as §2
Homo sapiens [15] = assay: Decrease in CD4 cell count in fasting healthy human at 200 mg, po administered every 12 hrs measured after 24 hrs relative to baseline; format: functional; parameters: scale not given: the % may be the effect or the level left
Procedure, shortened: (§3)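 CD4+ counts drawn before the first dose and at 2, 4, 6, 8 and 24 h after the final (seventh) q12h oral dose in fasting healthy men. Each post-dose value divided by the baseline value to give a ratio. Deviation from no effect tested by Wilcoxon rank sum, dose trend by Jonckheere-Terpstra.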

Homo sapiens [16] = assay: Apparent volume of distribution in fasting healthy human at 200 mg, po administered every 12 hrs; format: ADME, organism-based; conditions: in vivo; procedure, shortened: as §2
Homo sapiens [17] = assay: AUC ( 0 to infinity) in fasting healthy human at 200 mg, po administered as single dose after 12 hrs; format: ADME, organism-based, Plasma; parameters: dose 200 mg, route oral, time infinity; conditions: in vivo; procedure, shortened: as §1
Homo sapiens [18] = assay: Half life in fasting healthy human at 200 mg, po administered every 12 hrs; format: ADME, organism-based; conditions: in vivo; procedure, shortened: as §2
[19] = Cmax in fasting healthy human at 100 mg, po administered every 12 hrs; format: ADME, organism-based; parameters: dose 100 mg, route oral; conditions: in vivo; procedure, shortened: as §2
[20] = Drug level in fasting healthy human at 200 mg, po administered every 12 hrs measured after 72 hrs; format: ADME, organism-based; conditions: in vivo, read-out: Drug uptake; procedure, shortened: as §2
Homo sapiens [21] = assay: Half life in fasting healthy human at 100 mg, po administered as single dose after 12 hrs; format: ADME, organism-based; conditions: in vivo; procedure, shortened: as §1
[22] = AUC (0 to 12 hrs) in fasting healthy human at 400 mg, po administered every 12 hrs measured between 72 to 84 hrs postdose; format: ADME, organism-based; parameters: time < 12 hr, dose 400 mg, route oral; conditions: plasma; procedure, shortened: as §2
[23] = Cmax in fasting healthy human at 100 mg, po administered as single dose; format: ADME, organism-based; parameters: dose 100 mg, route oral; conditions: in vivo; procedure, shortened: as §1
[24] = AUC (0 to 12 hrs) in fasting healthy human at 100 mg, po administered every 12 hrs measured between 72 to 84 hrs postdose; format: ADME, organism-based; parameters: dose 100 mg, time < 12 hr, route oral; conditions: plasma; procedure, shortened: as §2
Homo sapiens [25] = assay: Decrease in CD4 cell count in fasting healthy human at 400 mg, po administered every 12 hrs measured after 24 hrs relative to baseline; format: functional; parameters: scale not given: the % may be the effect or the level left; procedure, shortened: as §3
Homo sapiens [26] = assay: Induction of leucocytosis in po dosed fasting healthy human assessed as increase in WBC count; format: functional, organism-based
Procedure, shortened: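 Total WBC drawn predose and at 2, 4, 6, 8 and 24 h after oral dosing (single-dose cohorts from 200 mg, and multiple-dose cohorts). Ratio taken to baseline. WBC ratio against plasma concentration at all sampling times (n = 232) fit to an Emax model giving Emax and EC50. Per-subject maximum ratio also fit to dose, AUC0-24 and Cmax.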

Homo sapiens [27] = assay: Decrease in CD4 cell count in fasting healthy human at 100 mg, po administered every 12 hrs measured after 24 hrs relative to baseline; format: functional; parameters: scale not given: the % may be the effect or the level left; procedure, shortened: as §3
[28] = Tmax in fasting healthy human at 50 mg, po administered as single dose; format: ADME, organism-based; conditions: in vivo
Procedure, shortened: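 Healthy male volunteers, three per cohort, took one oral dose after an 8-h overnight fast and stayed fasting until 1 h post-dose. Tmax came from per-subject noncompartmental analysis, summarized by cohort.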

NCCCCN(Cc1nc2ccccc2[nH]1)[C@H]1CCCc2cccnc21 [MAVORIXAFOR]
Cmax [1]: 995 ng/mL
t1/2 (Homo sapiens [2]): 10.8 h
concentration at 84 h [3]: 137 ng/mL
AUC at 12 h [4]: 1590 ng·h/mL
Cmax [5]: 159 ng/mL
half-life [6]: 10 h
Vd (Homo sapiens [7]): 3620 L
half-life [8]: 0.7 h
Cmax [9]: 793 ng/mL
Vd (Homo sapiens [10]): 3940 L
Vd (Homo sapiens [11]): 918 L
concentration at 12 h [12]: 2.1 ng/mL
Cmax [13]: 1400 ng/mL
concentration at 84 h [14]: 12 ng/mL
Activity (Homo sapiens [15]): 80%
Vd (Homo sapiens [16]): 1923 L
AUC (Homo sapiens [17]): 1695 ng·h/mL
t1/2 (Homo sapiens [18]): 11.2 h
Cmax [19]: 461 ng/mL
concentration at 72 h [20]: 31 ng/mL
t1/2 (Homo sapiens [21]): 7.6 h
AUC at 12 h [22]: 7660 ng·h/mL
Cmax [23]: 276 ng/mL
AUC at 12 h [24]: 937 ng·h/mL
Activity (Homo sapiens [25]): 80%
EC50 (Homo sapiens [26]): 0.039 µg/mL (≈ 0.112 µM)
Activity (Homo sapiens [27]): 80%
Tmax [28]: 1.5 h
